# Rows were chosen to be rich in hits. Some 6.9% of all compounds tested hit in one or more screens of this group.
# FAK blocker – blocks human focal adhesion kinase activity; Q05397; biochemical FAK kinase activity assay; inhibition, %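 (tested at 7 µM)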; actives 0.84% (n = 97,000); AID 727;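 also: 0% = DMSO and 100% = reference compound high control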
# PostGolgi ctrl – inhibits growth of the yeast control strain; efflux-deficient yeast background strain, growth absorbance A615, 16 h; inhibition, % at 10 µM; actives 5% (n = 98,000); AID 738; in the data active = inhibition above about 30%
# PostGolgi yeast – growth inhibition of a yeast mutant, post-Golgi transport screen. post-Golgi transport phenotypic cell assay. inhibition, % at 10 µM. actives 0.9% (n = 98,000). AID 739; in the data active = inhibition above about 30%;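 also: yeast cells grown in 1536-well plates; yeast grown about 18 h at 30C before absorbance read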
# Candida biofilm – kills Candida albicans biofilms; C. albicans biofilm + clotrimazole, Alamar Blue; inhibition, % at 6 µM; actives 0.14% (n = 85,000); AID 834;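 active = inhibition above 20%; inactive = inhibition below 20%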;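 also: preformed 24 hr biofilms exposed to compound for 48 hr; 0% = biofilm without compound and 100% = blank killed by clotrimazole plus chlorhexidine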
# PTK2B oligo ant – blocks oligomerization of human Pyk2 in cells. Q14289. Q293 cells, Pyk2 FERM NanoBiT luminescence; stronger effect = lower value. z-score (the deposit names both 25 µM and 10 µM). actives 0.83% (n = 99,000);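 active = Z-score of -3 or lower, scaled per plate to the spread of control and sample wells; inactive = z-score above -3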;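 also: negative z-score means lost luminescence so less FERM oligomerization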
# Ecoli tolC – blocks growth of E. coli BW25113 tolC mutant; OD615; growth inhibition, % at 10 µM (by protocol); AID 573; actives 2.2% (n = 65,000);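 active = growth inhibition at or above a cutoff equal to the mean over every tested compound plus 3 SD, cut at about 60% in these data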;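 also: growth measured after 20 h incubation at 37 °C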
#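 Material: E. coli BW25113 ΔtolC::kan, tolC deletion mutant strain. Measure: percent growth inhibition. Schedule: 37 °C, 20 h exposure. Doses: single-point testing at 10 µM. Signal: A615 absorbance measurement. Buffer or medium: kanamycin-containing LB broth (50 µg/mL).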
# FAK inh conf – FAK (human) inhibition confirmed; shares compounds with FAK blocker; FAK kinase biochemical inhibition assay; inhibition, % at 7 µM; actives 28% (n = 750); AID 794
# Starred values were filed as active, the others as inactive; / = no result shown. Rule as the data show it, unless noted: active = inhibition above about 19%; inactive = the rest.
SMILES,FAK blocker,PostGolgi ctrl,PostGolgi yeast,Candida biofilm,PTK2B oligo ant,Ecoli tolC,FAK inh conf
O=C(c1ccco1)[C@@H]1[C@@H]2C(=O)N(c3ccccc3)C(=O)[C@@H]2C2c3ccccc3C=CN21 (some centres undefined),19*,/,/,/,0.1,18,6
CCCS(=O)(=O)N1CCN(C(=O)c2cc(OC)cc(OC)c2)CC1,-1,-1,-5,8,1,-26,/
COc1ccc(C(=O)Nc2ccc(Cl)cc2C(=O)NCCO)cc1,2,0,-7,4,0.09,9,/
Nc1nnc2c(n1)CCCC2,21*,-2,20,6,-0.25,-31,2
Cc1ccc(-c2nn(-c3ccccc3)cc2C=C2C(=O)CC(C)(C)CC2=O)cc1,-3,30,0,/,-1.6,/,/
COc1ccc(-c2c3c(nc4sc(C(=O)Nc5ccccc5)c(N)c24)CCC3)cc1,0,/,/,4,-0.38,/,/
COc1ccc(CCNC(=O)COC(=O)c2ccco2)cc1OC,-7,2,5,9,0.56,-4,/
O=S(=O)(c1ccc(Cl)cc1)N1CCN(C2CCN(Cc3ccccc3)CC2)CC1,2,27,90*,-1,0.16,/,/
Cc1ccc(C(=O)N/N=C/c2ccc([N+](=O)[O-])s2)cc1,50*,7,-6,5,-0.26,/,11
CC1CC(C)CN(CCCNC(=O)Cn2ncn3cccc3c2=O)C1 (centres undefined),-1,4,-11,0,1.1,/,/
O=C(O)c1ccc2c(c1)C(=O)N(CCC1=CCCCC1)C2=O,/,2,-7,-4,0.5,-10,/
CCCCC(=O)Nc1ccc(C(=O)Nc2nc(CC(=O)OCC)cs2)cc1,0,0,-4,9,0.09,/,/
Clc1ccc(-c2ccnc(Oc3cc(Cl)ccc3Cl)n2)cc1,6,2,-9,/,0.33,/,/
CC12CCC(=O)N1C(C(=O)Nc1cccc3ccccc13)CS2 (centres undefined),/,/,/,3,-0.23,-7,/
Cc1ccc(OC(=O)c2ccccc2P(=O)(O)O)cc1,50*,4,-5,4,1.3,/,44*
Fc1ccccc1CNc1cc(Cl)cc(Cl)c1,17,6,4,/,-0.65,/,/
Cn1ccnc1C(O)c1ccc(OCc2ccccc2)cc1 (centres undefined),/,5,-1,7,-0.07,12,/
O=C(Oc1ccccc1Cl)c1ccccc1P(=O)(O)O,72*,0,-5,1,0.68,/,68*
O=C(Oc1ccccc1)c1c(Cl)cccc1P(=O)(O)O,76*,8,-5,-6,0.23,-4,58*
Cc1ccc(CN2C(=O)CSc3ccc(C(=O)NCCN4CCOCC4)cc32)cc1,/,2,6,3,-0.15,-8,/
Cc1ccc(-c2nc3ccc(C(=O)O)cc3nc2-c2ccc(C)cc2)cc1,2,17,-4,/,-3.3*,/,/
O=C1Cc2ccccc2C(=O)N1CCc1ccccc1,40*,-5,-8,/,/,9,37*
Cc1cc(COc2ccccc2OCc2cc(C)no2)on1,1,10,8,8,0.19,-10,/
Cc1ccc2cc(C)c3nnc(SCC(=O)N4CCCc5ccccc54)n3c2c1C,-5,21,-4,/,/,/,/
COc1ccc(NC(=O)COn2nnc3ccc(Cl)cc32)cc1OC,6,13,11,5,1.4,24,/
SMILES,FAK blocker,PostGolgi ctrl,PostGolgi yeast,Candida biofilm,PTK2B oligo ant,Ecoli tolC,FAK inh conf
O=C(NCNC(=O)c1ccccc1)c1ccccc1,2,0,7,9,-0.03,/,/
CC1CCN(C(=O)c2ccc(C(=O)N3CCC(C)CC3)cc2)CC1,-2,/,/,2,/,-20,/
CCOC(=O)CNC(=O)c1sc2ncnc(N3CCc4ccccc4C3)c2c1C,42*,19,10,4,0.13,/,33*
C=CCn1c(SCC(=O)N2CCCCC2)nc(O)cc1=O,-1,1,3,1,-0.09,/,/
COc1ccc(-c2ccc3c(N)c(C(=O)c4ccc(OC)c(OC)c4)sc3n2)cc1,35*,5,3,/,-0.2,/,25*
COc1cc(C2Nc3ccc4ncccc4c3C3=C2C(=O)CC(C)(C)C3)cc(OC)c1O (centres undefined),47*,-3,8,0,-0.17,/,34*
COCCNC(=O)C(c1ccc(C)o1)N(C(=O)c1snc(C(N)=O)c1N)c1cc(C)cc(C)c1 (centres undefined),23*,2,-3,8,-2.3,17,8
Cc1ccc(NC2=C(N3CCOCC3)C(=O)c3ccccc3C2=O)cc1,43*,3,-4,/,-0.77,/,3
COc1cccc(-c2csc(N3CCN(C(=O)Nc4ccc(F)cc4)CC3)n2)c1,0,/,/,3,-0.02,/,/
O=C(CN1CCN(c2ccc(F)cc2)CC1)Nc1ccc(F)c(F)c1,3,13,1,1,1.2,3,/
COCCNC(=O)c1ccc2c(=O)n(Cc3ccco3)c(SCC(=O)NC3CCCCC3)nc2c1,33*,-2,8,7,-0.84,/,1
O=C(O)CSCc1ccc(Cl)cc1,-2,-2,-4,1,1.2,-14,/
Cc1ccc(-c2c(C#N)c(N)n3c(nc4ccccc43)c2C#N)cc1,24*,16,4,/,-4*,/,3
CSc1cccc(NC(=O)CN(C)S(=O)(=O)c2ccc(F)cc2)c1,-1,17,-17,7,-0.21,6,/
CN(Cc1ccccc1)c1ncnc2ccc(Br)cc12,39*,19,14,3,-1.6,16,13
Cc1ccc(NC(=O)CCn2nc(C)cc2C)cc1,0,3,3,9,0.4,/,/
O=C(Nc1ccccc1)ON=C1c2ccccc2-c2ccccc21,41*,17,-19,/,0.32,/,9
Cc1cccc(C(=O)Nc2cc(OCc3cccc(F)c3)c(Cl)cc2Cl)c1,9,10,-9,/,0.75,/,/
CCC(=O)Nc1nnc(Sc2ccc(N(C)C)cc2)s1,21*,15,1,/,0.37,4,1
Cc1ccc(Cl)cc1NC1=C/C(=N\S(=O)(=O)c2cccs2)c2ccccc2C1=O,32*,66*,50*,/,-4.4*,/,23*
CN1c2ccccc2C(C)(C)C12C=Nc1c(ccc3ccccc13)O2 (centres undefined),32*,-1,14,7,1.3,/,3
O=Cc1cn(-c2ccccc2)nc1-c1cc2cc(O)ccc2oc1=O,30*,4,10,/,-0.99,/,14
O=C(Nc1cccc(-c2nnn(CC(=O)N3CCc4ccccc4C3)n2)c1)C1CCC1,-1,2,-8,8,-0.6,16,/
O=C(NCn1ccc(=O)[nH]c1=S)c1ccccc1,-2,3,-1,6,1.1,-9,/
C=CCNC(=O)c1ccc(C(=O)c2ccccc2)cc1,0,4,-1,2,-0.1,4,/

# From PubChem
